Screening data from PubChem.
An excerpt weighted towards active compounds, which were near 1.5% of everything screened.
RanGTP-Imp inh: inhibitors of RanGTP-importin-beta interaction, primary screen, biochemical, FRET, CFP-Ran, YFP-importin-beta, homogeneous | actives 1.1% (n = 300,000) | cell-free CFP-Ran/YFP-importin-beta FRET ratio | inhibition, % (no concentration beside the values) | AID 2216;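 active = more than half of the replicate wells show a fall in the fluorescence ratio signal beyond about 16%, limit read from the data, passing the limit was not always enough; inconclusive = exactly half of the replicate wells pass the set limit; inactive = fewer than half of replicates pass the limit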
Hck Nef HTS: blocks Nef-activated human Hck kinase. Recombinant Hck-YEEI plus Nef, Z-Lyte FRET kinase assay. P08631. AID 463187. inhibition, % at 20 µM. actives 0.68% (n = 220,000);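 active = Hck-Nef kinase inhibition above about 50%, limit read from the data; inactive = inhibition below that limit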
Target sequence (P08631 whole entry, looked up): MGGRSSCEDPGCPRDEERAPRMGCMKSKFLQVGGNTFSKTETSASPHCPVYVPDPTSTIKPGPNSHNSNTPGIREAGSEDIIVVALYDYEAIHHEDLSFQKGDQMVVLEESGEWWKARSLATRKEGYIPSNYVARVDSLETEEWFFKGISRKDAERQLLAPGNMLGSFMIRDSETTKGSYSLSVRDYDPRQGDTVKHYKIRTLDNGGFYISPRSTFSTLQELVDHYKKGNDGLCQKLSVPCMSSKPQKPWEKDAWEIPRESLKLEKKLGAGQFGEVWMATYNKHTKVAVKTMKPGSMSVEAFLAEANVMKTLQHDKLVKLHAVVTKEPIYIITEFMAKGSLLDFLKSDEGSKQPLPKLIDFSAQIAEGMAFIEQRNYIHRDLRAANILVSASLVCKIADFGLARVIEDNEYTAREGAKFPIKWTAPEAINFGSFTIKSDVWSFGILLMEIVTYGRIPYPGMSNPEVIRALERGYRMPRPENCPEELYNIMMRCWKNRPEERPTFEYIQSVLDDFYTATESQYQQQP
Runt-CBFb FRET: Runt domain-CBFb interaction inhibition; Q01196+Q13951; Cerulean-Runt/Venus-CBFb FRET ratio 530/480, 1 h; inhibition, % at 20 µM; actives 0.46% (n = 220,000); AID 1496;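 active = inhibition over about 50% at 20 µM in the single-dose screen, limit read from the data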
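Schedule: protein complex preformed 1 h, compound exposure 1 h, room temperature, dark; test system: Cerulean-labeled Runt domain protein; amount: 100 nM per protein; buffer or medium: Tris 50 mM pH 7.5, KCl, K2SO4, 0.01% BSA; read-out: loss of energy transfer signal; detection: FRET fluorescence; controls: 5 µM unlabeled CBFb as full-inhibition high control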
CaV13 ICDI inh: Disruptors of the CACNA1D IQ motif to Ca2+-dependent inactivation inhibitor domain association, primary screening, Förster resonance energy transfer in intact living …. HEK cells, CFP/YFP FRET ICDI-IQ, plate reader, 10 min; percent FRET-ratio fall versus neutral wells. inhibition, % at 12.3 µM. actives 0.098% (n = 340,000). AID 743397;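 active = mean replicate inhibition of at least 30% and at least 1% of replicates passing that level; inconclusive = only one of the two criteria is met; inactive = neither criterion is met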
Runt-SMMHC FRET: blocks binding of human RUNX1 Runt domain to CBFb-SMMHC; Q01196+Q13951; Cerulean-Runt/Venus-CBFb-SMMHC FRET ratio 530/480, 1 h; inhibition, % at 20 µM; actives 0.74% (n = 220,000);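 active = mean inhibition across duplicate retests at 20 µM reaching about 50%, limit read from the data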;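 note: inhibitors lower the FRET ratio by blocking Runt binding to CBFb-SMMHC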
Runt-CBFb TRFRET: disrupts human RUNX1 Runt domain binding to CBFb; inhibition, % at 20 µM; AID 1502; actives 20% (n = 480); shares compounds with Runt-CBFb FRET; TR-FRET RUNX1 Runt domain-CBFb binding; in the data active = inhibition above about 40%
YIC counter: counter-screen for RanGTP-importin-beta inhibitors: YIC FRET probe; shares compounds with RanGTP-Imp inh; Purified YIC probe, intramolecular FRET ratio YFP/CFP; IC50, µM; actives 40% (n = 1,000); AID 435026;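 active = fitted half-maximal inhibitory concentration no more than tenfold above the top dose tested; inconclusive = flat fit with 30 to 70% activity, or poor fit; inactive = half-maximal concentration beyond tenfold above the top dose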
Large screens that a line does not name were inactive (follow-up assays come after a bar, where shown).

COc1ccc2c3c([nH]c2c1)C(C)=NCC3	RanGTP-Imp inh 61.7, Runt-SMMHC FRET 72.6
COc1ccc(-n2c(O)c(/C(C)=N/Nc3ccccc3)c(=O)[nH]c2=O)cc1	none
O=C(/C=C/c1ccc2c(c1)OCO2)c1c(O)n(CCc2ccccc2)c(=O)[nH]c1=O	none
CC1=NCCc2c1[nH]c1cc(O)ccc21	none (no result: RanGTP-Imp inh, Hck Nef HTS, Runt-CBFb FRET, Runt-SMMHC FRET)
O=c1[nH]c(=O)n(-c2ccccc2)c(O)c1/C=C/C=Nc1ccccc1	RanGTP-Imp inh 58.0, Runt-SMMHC FRET 60.1
O=C(NCCN1CCOCC1)c1ccc(Cl)nc1	none
COc1cccc(N2C(=O)NC(=O)/C(=C/c3ccc4c(c3)Cc3ccccc3-4)C2=O)c1	Hck Nef HTS 115.5 (no result: Runt-CBFb FRET, CaV13 ICDI inh)
Nc1c(C(=O)NCc2ccco2)c2nc3ccccc3nc2n1CCN1CCOCC1	RanGTP-Imp inh 46.4, Runt-SMMHC FRET 80.9
O=C(NC1CCCCC1)N1C[C@H]2C[C@@H](C1)c1cccc(=O)n1C2	none (no result: Hck Nef HTS, Runt-CBFb FRET, Runt-SMMHC FRET)
COC(=O)C1=C(c2ccc(OC(F)(F)F)cc2)C[C@@H]2CC[C@H]1N2C(=O)NC1Cc2ccccc2C1	none (no result: RanGTP-Imp inh, Hck Nef HTS, Runt-CBFb FRET, Runt-SMMHC FRET)
CCOC(=O)c1c(N)n(Cc2ccco2)c2nc3ccccc3nc12	Runt-SMMHC FRET 70.5 (no result: RanGTP-Imp inh)
CCC(=O)C(CCN1CCOCC1)(c1ccccc1)c1ccccc1	none (no result: Hck Nef HTS, Runt-CBFb FRET, Runt-SMMHC FRET)
O=C1NC(=O)N(CCC2=CCCCC2)C(=O)/C1=C\c1cccs1	Hck Nef HTS 50.5
O=C1OC(c2ccc([N+](=O)[O-])cc2)=N/C1=C/N1CC2CC(C1)c1cccc(=O)n1C2 (stereo not given)	none
COc1ccc(Cn2c(O)c(/C=N/NC(=O)c3ccccc3)c(=O)[nH]c2=O)cc1	none
Nc1c(C(=O)NCc2ccco2)c2nc3ccccc3nc2n1Cc1ccccc1	RanGTP-Imp inh 55.4, Runt-CBFb FRET 67.7, Runt-SMMHC FRET 76.0
COc1ccc(-n2c(O)c(/C=C/C=Nc3ccccc3)c(=O)[nH]c2=O)cc1	RanGTP-Imp inh 20.1, Runt-SMMHC FRET 50.6
CC(=O)c1c(O)n(-c2cccc(Cl)c2)c(=O)[nH]c1=O (tested in a mixture with another compound)	none
N#CC1=C(N)Oc2cc(O)ccc2C1c1ccc2c(c1)OCO2 (stereo not given)	RanGTP-Imp inh 66.6, CaV13 ICDI inh 143.9, Runt-SMMHC FRET 90.5
O=C1c2ccccc2-n2nnc(-c3ccccc3)c2C2c3cc(Br)ccc3CCN12 (stereo not given)	none (no result: RanGTP-Imp inh, Hck Nef HTS, Runt-CBFb FRET, Runt-SMMHC FRET)
Cc1ccc(-c2cc(-c3ccccc3)cc(-c3ccccc3)[n+]2-c2ccccc2C(=O)O)cc1	none (no result: Hck Nef HTS, Runt-CBFb FRET, Runt-SMMHC FRET)
Cc1ccc(-n2c(O)c(/C=C/C=Nc3ccccc3)c(=O)[nH]c2=O)cc1	RanGTP-Imp inh 68.1, Runt-SMMHC FRET 66.0
OC1C2CN3CN(C2)CC1(c1ccccc1)C3 (stereo not given)	none
COc1cccc(CNCCc2ccc(F)cc2)c1	none (no result: Hck Nef HTS, Runt-CBFb FRET, Runt-SMMHC FRET)
CC(Cc1ccc(O)cc1)NCC(O)c1cc(O)cc(O)c1 (stereo not given)	RanGTP-Imp inh 17.4
CCOC(=O)c1ccc(N2C(=O)CC(N3CC=C(c4ccc(F)cc4)CC3)C2=O)cc1 (stereo not given)	RanGTP-Imp inh inconclusive
O=C1NC(=S)N(Cc2ccco2)C(=O)/C1=C\c1cccs1	Hck Nef HTS 97.5 (no result: RanGTP-Imp inh, CaV13 ICDI inh)
O=C1NS(=O)c2cc([N+](=O)[O-])cc([N+](=O)[O-])c21 (stereo not given)	none
NS(=O)(=O)c1ccc(N=Cc2c(O)n(-c3ccccc3)c(=O)[nH]c2=O)cc1	none
C=CCN1C(=O)/C(=C/c2cccs2)C(=O)NC1=S	none
COc1ccc(CCNC(=O)c2c(N)n(CCN3CCOCC3)c3nc4ccccc4nc23)cc1OC	RanGTP-Imp inh 55.0
Cc1nn(Cc2ccccc2)c(C)c1C(=O)NCc1ccccc1	none
C=CCn1c(O)c(/C=C/C=Nc2ccccc2)c(=O)[nH]c1=O	RanGTP-Imp inh 28.8, Runt-SMMHC FRET 77.4
O=C1NC(=S)NC(=O)C1=Cc1cccn1-c1ccc(O)cc1	Runt-CBFb FRET 57.3 | Runt-CBFb TRFRET 90.3
COc1ccc(Cn2c(N)c(C(=O)NCc3ccco3)c3nc4ccccc4nc32)cc1	RanGTP-Imp inh 61.1, Runt-SMMHC FRET 99.7 (no result: CaV13 ICDI inh)
CC(C)n1c(O)c(C2c3cc(Cl)ccc3Oc3[nH]c(=O)n(C(C)C)c(=O)c32)c(=O)[nH]c1=O (stereo not given)	RanGTP-Imp inh 21.7, Runt-CBFb FRET 59.7, Runt-SMMHC FRET 74.8 (no result: CaV13 ICDI inh) | Runt-CBFb TRFRET inactive | YIC counter inactive
Cn1c(=O)cc(OCC(=O)N2CCN(Cc3ccc4c(c3)OCO4)CC2)c2ccccc21	none
CN1CCN(c2ncnc3nc[nH]c23)CC1	none
CCOP(=O)(Cc1ccc(C(=O)CC)o1)OCC	none
Oc1cc2c(cc1O)[C@H]1c3ccccc3CN[C@@H]1CC2	Runt-SMMHC FRET 55.5 (no result: Hck Nef HTS, CaV13 ICDI inh)
Nc1c(C(=O)OC2CCCCC2)c2nc3ccccc3nc2n1CC1CCCO1 (stereo not given)	RanGTP-Imp inh 23.1, Runt-CBFb FRET 54.3, Runt-SMMHC FRET 106.5 | Runt-CBFb TRFRET inactive | YIC counter 27.4
Cc1ccc(/C=C2\C(=O)NC(=S)N(c3ccc(F)cc3)C2=O)s1	Hck Nef HTS 98.5 (no result: Runt-CBFb FRET)
CN1C(=O)/C(=C/c2cccn2-c2ccc3ccccc3c2)C(=O)NC1=S	none (no result: CaV13 ICDI inh)
C[C@H](Cc1ccc(OCC(=O)O)cc1)NC[C@H](O)c1cccc(Cl)c1	none (no result: RanGTP-Imp inh, Hck Nef HTS, Runt-CBFb FRET, Runt-SMMHC FRET)
Cn1cccc1/C=C1\C(=O)NC(=O)N(CCC2=CCCCC2)C1=O	none
COCC(C)OC(=O)c1c(N)n(Cc2ccco2)c2nc3ccccc3nc12 (stereo not given)	none (no result: Runt-CBFb FRET)
N#Cc1cc2c(nc1SCC(=O)Nc1cc(Cl)ccc1Cl)C1CCN2CC1	none
CC[n+]1c(/C=C/N(C)c2ccccc2)sc2ccc(Cl)cc21	RanGTP-Imp inh inconclusive, Runt-CBFb FRET 55.3 | Runt-CBFb TRFRET inactive
O=C1NCN(c2ccccc2)C12CCN(C(c1cccs1)c1nnnn1C1CCCC1)CC2 (stereo not given)	none (no result: RanGTP-Imp inh, Hck Nef HTS, Runt-CBFb FRET, Runt-SMMHC FRET)
O=c1[nH]c(=O)n(C2CCCCC2)c(O)c1/C=C/C=Nc1ccccc1	RanGTP-Imp inh 61.2, Runt-SMMHC FRET 81.1
CCC[N+]12CCC(CC1)C(=C(c1ccccc1)c1ccccc1)C2	Runt-CBFb FRET 52.4 | Runt-CBFb TRFRET inactive
CCCCCn1c(N)c(C(=O)NCCN2CCOCC2)c2nc3ccccc3nc21	RanGTP-Imp inh 60.5, Runt-SMMHC FRET 93.8
Cc1ccc(N2C(=O)NC(=O)C3(Cc4ccccc4N4CCCC43)C2=O)cc1 (stereo not given)	RanGTP-Imp inh 19.8
